Columns and labels:
[1] = AUC in male Crl:CD(SD) rat at 4.5 mg/kg, po; assay type: ADME, organism-based; conditions: in vivo
[2] = Cmax in fasted female beagle dog at 1 mg/kg, po; assay type: ADME, organism-based, Canis lupus familiaris; set-up: dose 1 mg/kg, route oral; conditions: in vivo
[3] = Clearance in female beagle dog at 0.5 mg/kg, iv administered as infusion; assay type: ADME, organism-based, Canis lupus familiaris; conditions: in vivo
[4] = AUC in fasted male beagle dog at 1 mg/kg, po; assay type: ADME, organism-based, Canis lupus familiaris; conditions: in vivo
[5] = AUC in male Crl:CD(SD) rat at 0.5 mg/kg, iv; assay type: ADME, organism-based; conditions: in vivo
[6] = Terminal elimination half life in female Crl:CD(SD) rat at 4.5 mg/kg, po; assay type: ADME, organism-based; conditions: in vivo, read-out: beta t1/2 (converted)
Method in brief: (§1)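 Single-dose PK: i.v. and oral dosing in Crl:CD(SD) rats and beagle dogs, plus a pilot oral nasogastric study in Cynomolgus monkeys using a Type IV lipid formulation. Rat i.v. vehicle was 80% cosolvent. Monkeys were fasted from 2 h before until 2 h after dosing, n=3 per sex. Rats also received [14C]-labelled compound orally at 50 mg/kg, with total radioactivity followed. Parameters are means; monkey values are medians.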

[7] = AUC in female beagle dog at 0.5 mg/kg, iv administered as infusion; assay type: ADME, organism-based, Canis lupus familiaris; conditions: in vivo
[8] = Terminal elimination half life in male Crl:CD(SD) rat at 4.5 mg/kg, po; assay type: ADME, organism-based; conditions: in vivo, read-out: beta t1/2 (converted); method in brief: as §1
[9] = AUC in fasted female beagle dog at 1 mg/kg, po; assay type: ADME, organism-based, Canis lupus familiaris; conditions: in vivo
[10] = Cmax in fasted male beagle dog at 1 mg/kg, po; assay type: ADME, organism-based, Canis lupus familiaris; set-up: dose 1 mg/kg, route oral; conditions: in vivo
[11] = molecular target: T1, Metabotropic glutamate receptor 5 (Rattus norvegicus, UniProt P31424); test: Negative allosteric modulation of mGluR5 in E17 Sprague-Dawley rat primary neuronal cultures assessed as reduction of DHPG-induced cytosolic Ca2+ influx after 10 to 20 mins by fluo-4/AM-dye based fluorometric analysis; assay type: functional
T1 sequence (P31424 whole entry): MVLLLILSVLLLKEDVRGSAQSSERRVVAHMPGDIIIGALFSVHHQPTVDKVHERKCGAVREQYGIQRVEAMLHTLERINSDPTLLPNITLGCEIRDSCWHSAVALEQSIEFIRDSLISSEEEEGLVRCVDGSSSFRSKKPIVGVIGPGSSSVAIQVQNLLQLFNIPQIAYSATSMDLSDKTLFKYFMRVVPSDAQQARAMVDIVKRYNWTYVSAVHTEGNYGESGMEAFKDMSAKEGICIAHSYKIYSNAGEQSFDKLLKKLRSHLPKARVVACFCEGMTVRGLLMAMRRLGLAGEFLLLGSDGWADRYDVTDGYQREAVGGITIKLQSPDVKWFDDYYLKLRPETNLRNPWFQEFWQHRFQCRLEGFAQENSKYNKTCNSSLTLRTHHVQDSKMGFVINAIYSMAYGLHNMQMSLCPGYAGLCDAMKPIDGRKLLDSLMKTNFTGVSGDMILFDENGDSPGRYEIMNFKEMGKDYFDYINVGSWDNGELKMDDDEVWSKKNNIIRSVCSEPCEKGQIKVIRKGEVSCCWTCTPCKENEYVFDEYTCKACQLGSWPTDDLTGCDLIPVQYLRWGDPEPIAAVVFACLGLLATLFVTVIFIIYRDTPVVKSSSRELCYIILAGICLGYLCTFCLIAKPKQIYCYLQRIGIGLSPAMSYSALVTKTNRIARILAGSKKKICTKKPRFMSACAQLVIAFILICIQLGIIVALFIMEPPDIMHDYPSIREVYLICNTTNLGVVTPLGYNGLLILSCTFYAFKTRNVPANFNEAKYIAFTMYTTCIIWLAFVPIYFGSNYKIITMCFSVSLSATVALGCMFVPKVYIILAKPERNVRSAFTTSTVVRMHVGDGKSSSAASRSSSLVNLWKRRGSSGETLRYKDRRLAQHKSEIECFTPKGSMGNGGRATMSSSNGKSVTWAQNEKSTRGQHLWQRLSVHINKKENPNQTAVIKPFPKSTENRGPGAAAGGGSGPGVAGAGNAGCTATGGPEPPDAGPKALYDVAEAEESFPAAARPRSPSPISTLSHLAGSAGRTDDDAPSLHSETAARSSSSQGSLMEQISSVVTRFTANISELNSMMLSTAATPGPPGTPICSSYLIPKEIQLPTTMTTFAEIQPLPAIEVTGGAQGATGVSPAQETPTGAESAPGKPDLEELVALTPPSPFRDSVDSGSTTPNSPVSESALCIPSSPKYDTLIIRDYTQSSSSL

[12] = molecular target: T1, Metabotropic glutamate receptor 5; test: Displacement of [3H]M-MPEP from mGluR5 in Sprague-Dawley rat cerebrocortical membranes after 60 mins
[13] = AUC in female Crl:CD(SD) rat at 0.5 mg/kg, iv; assay type: ADME, organism-based; conditions: in vivo
[14] = system: Rattus norvegicus; test: Terminal elimination half life in female Crl:CD(SD) rat at 50 mg/kg, po using [14C]labeled compound; assay type: ADME, organism-based; conditions: in vivo; method in brief: as §1
[15] = system: MDR1; test: Ratio of apparent outward permeability to apparent inward permeability in MDCK2-MDR1 cells; assay type: ADME, cell-based, Canis lupus familiaris; conditions: dog, MDCK-MDR1
Method in brief: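 MDCKII-MDR1 cell monolayers used as an in vitro surrogate of brain penetration. Transport was measured in both the inward and outward directions, and an apparent permeability (Papp) was calculated for each. The directional ratio (PDR) is Papp outward divided by Papp inward.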

[16] = Clearance in male beagle dog at 0.5 mg/kg, iv administered as infusion; assay type: ADME, organism-based, Canis lupus familiaris; conditions: in vivo
[17] = system: Rattus norvegicus; test: Anxiolytic activity in po dosed Wistar rat assessed as reduction in ultrasonic vocalization; assay type: functional
[18] = Terminal elimination half life in male beagle dog at 0.5 mg/kg, iv administered as infusion; assay type: ADME, organism-based, Canis lupus familiaris; conditions: in vivo, read-out: beta t1/2 (converted); method in brief: as §1
[19] = Cmax in female Crl:CD(SD) rat at 4.5 mg/kg, po; assay type: ADME, organism-based; set-up: dose 4.5 mg/kg, route oral; conditions: in vivo
[20] = system: Rattus norvegicus; test: Effect on spatial learning performance in po dosed Wistar rat measured as escape latency dosed 1 hr prior to first daily trial by Morris water maze test; assay type: ADME, organism-based; conditions: in vivo
Method in brief: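 Morris water maze with male Harlan-Wistar rats (190–220 g): three trials a day for 4 days, hidden 10 cm platform, video tracking; 30 mg/kg p.o. in Type IV lipid formulation 1 h before first daily trial; plasma taken after last Day 4 trial; 7–17 rats/group.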

[21] = Tmax in female Crl:CD(SD) rat at 4.5 mg/kg, po; assay type: ADME, organism-based; conditions: in vivo; method in brief: as §1
[22] = molecular target: Cytochrome P450 3A4 (Homo sapiens, UniProt P08684); test: Inhibition of CYP3A4 in human liver microsomes; assay type: ADME
Chain of Cytochrome P450 3A4 (P08684 whole entry): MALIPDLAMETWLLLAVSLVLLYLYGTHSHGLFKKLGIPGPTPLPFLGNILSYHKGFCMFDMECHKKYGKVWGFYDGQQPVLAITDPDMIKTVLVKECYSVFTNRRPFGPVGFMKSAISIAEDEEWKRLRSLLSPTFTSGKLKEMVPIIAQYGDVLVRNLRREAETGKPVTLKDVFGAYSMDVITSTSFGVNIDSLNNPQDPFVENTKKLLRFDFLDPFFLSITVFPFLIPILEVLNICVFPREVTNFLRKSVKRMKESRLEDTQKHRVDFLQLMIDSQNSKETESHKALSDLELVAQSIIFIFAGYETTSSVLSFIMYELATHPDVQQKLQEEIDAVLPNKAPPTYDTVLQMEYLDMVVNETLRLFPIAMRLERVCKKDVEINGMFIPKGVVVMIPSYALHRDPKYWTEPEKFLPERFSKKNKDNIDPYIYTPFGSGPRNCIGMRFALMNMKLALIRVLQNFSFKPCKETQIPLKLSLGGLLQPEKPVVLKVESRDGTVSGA

[23] = molecular target: T2, Metabotropic glutamate receptor 5 (Homo sapiens, UniProt P41594); test: Displacement of [3H]M-MPEP from recombinant human mGluR5a expressed in human A18 cell membrane homogenate
T2 sequence (P41594 whole entry): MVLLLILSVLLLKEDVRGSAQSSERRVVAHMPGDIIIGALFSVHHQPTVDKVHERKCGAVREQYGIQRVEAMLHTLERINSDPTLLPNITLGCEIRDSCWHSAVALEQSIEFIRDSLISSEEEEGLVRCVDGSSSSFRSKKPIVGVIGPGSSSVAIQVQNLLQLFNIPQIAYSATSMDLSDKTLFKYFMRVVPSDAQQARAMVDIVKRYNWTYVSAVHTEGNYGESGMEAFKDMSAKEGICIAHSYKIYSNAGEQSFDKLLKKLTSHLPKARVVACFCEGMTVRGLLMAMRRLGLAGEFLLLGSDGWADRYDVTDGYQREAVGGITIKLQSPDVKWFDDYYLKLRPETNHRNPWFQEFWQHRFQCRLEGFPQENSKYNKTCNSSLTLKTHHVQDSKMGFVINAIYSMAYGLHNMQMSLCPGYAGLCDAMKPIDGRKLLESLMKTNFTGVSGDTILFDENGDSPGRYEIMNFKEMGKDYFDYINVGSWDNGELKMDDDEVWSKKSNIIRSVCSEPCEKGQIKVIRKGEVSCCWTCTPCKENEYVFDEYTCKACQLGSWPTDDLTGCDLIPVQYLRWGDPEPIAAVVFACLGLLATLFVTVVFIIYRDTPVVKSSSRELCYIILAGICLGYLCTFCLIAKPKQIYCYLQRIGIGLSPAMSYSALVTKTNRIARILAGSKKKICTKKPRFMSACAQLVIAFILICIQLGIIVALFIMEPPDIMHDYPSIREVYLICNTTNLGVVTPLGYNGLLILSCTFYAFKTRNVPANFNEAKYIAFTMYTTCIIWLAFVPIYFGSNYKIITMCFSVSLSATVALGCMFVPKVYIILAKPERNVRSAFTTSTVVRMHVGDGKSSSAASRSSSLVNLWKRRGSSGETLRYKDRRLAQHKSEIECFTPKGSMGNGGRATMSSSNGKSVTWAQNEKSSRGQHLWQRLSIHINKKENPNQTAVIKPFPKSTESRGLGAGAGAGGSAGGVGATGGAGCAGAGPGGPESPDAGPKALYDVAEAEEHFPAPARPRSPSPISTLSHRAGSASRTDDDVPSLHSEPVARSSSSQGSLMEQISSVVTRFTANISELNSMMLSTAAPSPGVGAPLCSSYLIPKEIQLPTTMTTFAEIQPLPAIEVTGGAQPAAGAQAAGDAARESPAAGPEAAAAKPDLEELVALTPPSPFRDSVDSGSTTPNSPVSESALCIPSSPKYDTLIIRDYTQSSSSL

[24] = Plasma concentration in Wistar rat at 0.5 mg/kg, po after 75 mins; assay type: ADME, organism-based
Method in brief: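 Plasma levels taken right after the Vogel test (~75 min after oral dose) following single oral doses in lipid-based formulations; data pooled from four experiments; mean±SD.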

[25] = Plasma concentration in ip dosed Wistar rat at anxiolytic MED administered as suspension after 45 mins during Vogel punished drinking conflict test; assay type: ADME, organism-based
Method in brief: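 Vehicle was a suspension containing 5% Tween 80, given i.p. at the Vogel minimum effective dose. Plasma was sampled about 45 min after dosing, right after the Vogel punished drinking test.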

[26] = Plasma concentration in Wistar rat at 10 mg/kg, po qd measured after first dosing during Vogel punished drinking conflict test; assay type: ADME, organism-based
Method in brief: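 Vogel punished-drinking test in rats after 24 h water deprivation, with 60 s unpunished drinking; oral 10 mg/kg given once daily for 19 days, vehicle group dosed only on Day 19 as first-dose control; plasma sampled right after test; n=10 per group; ANOVA with Duncan post-hoc.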

[27] = molecular target: T2, Metabotropic glutamate receptor 5; test: Displacement of [3H]M-MPEP from mGluR5 in female human post mortem parietal cortical tissue after 30 mins by scintillation counting method
[28] = Clearance in male Crl:CD(SD) rat at 0.5 mg/kg, iv; assay type: ADME, organism-based; conditions: in vivo
[29] = Cmax in male Crl:CD(SD) rat at 4.5 mg/kg, po; assay type: ADME, organism-based; set-up: dose 4.5 mg/kg, route oral; conditions: in vivo
[30] = Plasma protein binding in dog; assay type: ADME, cell-free, Canis lupus familiaris; conditions: read-out: PPB (converted)
[31] = Terminal elimination half life in female beagle dog at 0.5 mg/kg, iv administered as infusion; assay type: ADME, organism-based, Canis lupus familiaris; conditions: in vivo, read-out: beta t1/2 (converted); method in brief: as §1
[32] = Terminal elimination half life in fasted male cynomolgus monkey at 9 mg/kg, po administered as single dose; assay type: ADME, organism-based, Macaca fascicularis; conditions: in vivo, read-out: beta t1/2 (converted); method in brief: as §1
[33] = Tmax in fasted male cynomolgus monkey at 9 mg/kg, po administered as single dose; assay type: ADME, organism-based, Macaca fascicularis; conditions: in vivo; method in brief: as §1
[34] = Volume of distribution in female Crl:CD(SD) rat at 0.5 mg/kg, iv; assay type: ADME, organism-based; conditions: in vivo; method in brief: as §1
[35] = Volume of distribution in female beagle dog at 0.5 mg/kg, iv administered as infusion; assay type: ADME, organism-based, Canis lupus familiaris; conditions: in vivo; method in brief: as §1
[36] = Tmax in male Crl:CD(SD) rat at 4.5 mg/kg, po; assay type: ADME, organism-based; conditions: in vivo; method in brief: as §1
[37] = Terminal elimination half life in fasted male beagle dog at 1 mg/kg, po; assay type: ADME, organism-based, Canis lupus familiaris; conditions: in vivo, read-out: beta t1/2 (converted); method in brief: as §1
[38] = Tmax in fasted female beagle dog at 1 mg/kg, po; assay type: ADME, organism-based, Canis lupus familiaris; conditions: in vivo; method in brief: as §1

N#Cc1cccc(S(=O)(=O)c2cnc3cc(F)ccc3c2-c2ccc(Cl)cc2)c1
AUC [1]: 2.19 µM·h
Cmax [2]: 551 nM
clearance [3]: 9.22 mL/min/kg
AUC [4]: 1.86 µM·h
AUC [5]: 0.707 µM·h
half-life [6]: 6.3 h
AUC [7]: 2.22 µM·h
half-life [8]: 7.06 h
AUC [9]: 1.68 µM·h
Cmax [10]: 492 nM
IC50 [11]: 19 nM
Ki [12]: 55.3 nM
AUC [13]: 1.38 µM·h
beta t1/2 [14]: 8 h
efflux ratio [15]: 0.74
clearance [16]: 6.43 mL/min/kg
Activity [17]: Dose-dependent effect
ED50 [17]: 1.5 mg/kg
half-life [18]: 12.2 h
Cmax [19]: 650 nM
Activity [20]: Non-Toxic
MED [20]: > 30 mg/kg
Tmax [21]: 0.75 h
IC50 [22]: > 10000 nM
Ki [23]: 4.9 nM
concentration at 1.25 h [24]: 34.8 nM
concentration at 0.75 h [25]: 51.1 nM
concentration at 1 day [26]: 787 nM
Ki [27]: 12.1 nM
clearance [28]: 27.9 mL/min/kg
Cmax [29]: 369 nM
fraction unbound [30]: 0.0025
half-life [31]: 11.8 h
half-life [32]: 1.4 h
Tmax [33]: 1.7 h
Vd [34]: 9.6 L/kg
Vd [35]: 9.2 L/kg
Tmax [36]: 0.75 h
half-life [37]: 12.8 h
Tmax [38]: 0.83 h

Source: ChEMBL document CHEMBL4007421, “Discovery and Preclinical Characterization of 3-((4-(4-Chlorophenyl)-7-fluoroquinoline-3-yl)sulfonyl)benzonitrile, a Novel Non-acetylenic Metabotropic Glutamate Receptor 5 (mGluR5) Negative Allosteric Modulator for Psychiatric Indications” (J Med Chem, 2017)
